This note sets out measurements from ChEMBL document CHEMBL4406821, “Novel dual inhibitors targeting CDK4 and VEGFR2 synergistically suppressed cancer progression and angiogenesis” (Eur J Med Chem, 2019).

The source made the active and inactive calls. The calls are words filed in the database; no cut-off is given here.

Data set [1] has as its target Maternal embryonic leucine zipper kinase (Homo sapiens) (UniProt Q14680). In words: Inhibition of recombinant human MELK (1 to 340 end residues) at 1 uM using KKLNRTLSFAEPG as substrate incubated for 40 mins in presence of [gamma-33P]-ATP by scintillation counting method relative to control.
Data set [2] has as its system Tyrosine-protein kinase BTK (Homo sapiens), Q06187 [R28H]. Description: Inhibition of recombinant full length human BTK R28H mutant at 1 uM using LSNLYHQGKFLQT as substrate incubated for 40 mins in presence of [gamma-33P]-ATP by scintillation counting method relative to control. An outline of the steps: (§1)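 Tested at a single 1 uM in an outsourced commercial kinase-profiling panel, read as percent inhibition. Each value is the mean of two independent experiments.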

For data set [3], the target named is Myosin light chain kinase, smooth muscle (Homo sapiens) (UniProt Q15746). Description: Inhibition of recombinant human MLCK (1425 to 1771 residues) at 1 uM using KKLNRTLSFAEPG as substrate incubated for 40 mins in presence of [gamma-33P]-ATP by scintillation counting method relative to control.
In data set [4] the target is Tyrosine-protein kinase Fyn (Homo sapiens) (UniProt P06241). Description: Inhibition of recombinant full length human FYN at 1 uM using KVEKIGEGTYGVVYK as substrate incubated for 40 mins in presence of [gamma-33P]-ATP by scintillation counting method relative to control. In outline: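 Kinase panel profiling at 1 μM performed by Eurofins KinaseProfiler; percent inhibition reported as mean of two independent experiments.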

The target in data set [5] is Serine/threonine-protein kinase NIM1 (Homo sapiens) (UniProt Q8IY84). In words: Inhibition of recombinant human full length NIM1 at 1 uM using KKKVSRSGLYRSPSMPENLNRPR as substrate incubated for 40 mins in presence of [gamma-33P]-ATP by scintillation counting method relative to control.
A short description of data set [6]: VRT (0 to t) in Sprague-Dawley rat at 10 mg/kg, po by HPLC-MS analysis. As to conditions: in vivo. It is filed as ADME, organism-based.
In data set [7] the target is CDK2/Cyclin A2 (Homo sapiens, UniProt P24941). Description: Inhibition of recombinant human full length CDK2/CyclinA using as histone H1 substrate incubated for 40 mins in presence of [gamma-33P]-ATP by scintillation counting method. Format: protein-complex assay.
The target in data set [8] is Wee1-like protein kinase (Homo sapiens) (UniProt P30291). In words: Inhibition of recombinant human WEE1 (214 to end residues) at 1 uM using LSNLYHQGKFLQTFCGSPLYRRR as substrate incubated for 40 mins in presence of [gamma-33P]-ATP by scintillation counting method relative to control.
For data set [9], the target named is RAC-gamma serine/threonine-protein kinase (Homo sapiens) (UniProt Q9Y243). In words: Inhibition of recombinant human PKBgamma (117 to end residues) at 1 uM using GRPRTSSFAEGKK as substrate incubated for 40 mins in presence of [gamma-33P]-ATP by scintillation counting method relative to control.
The target in data set [10] is Ephrin type-A receptor 5 (Homo sapiens) (UniProt P54756). In words: Inhibition of recombinant human EPhA5 (655 to 956 residues) at 1 uM using poly(Glu, Tyr) 4:1 as substrate incubated for 40 mins in presence of [gamma-33P]-ATP by scintillation counting method relative to control.
Data set [11] addresses Ephrin type-B receptor 4 (Homo sapiens) (UniProt P54760). Description: Inhibition of recombinant human EPhB4 (561 to end residues) at 1 uM using poly (Glu, Tyr) 4:1 as substrate incubated for 40 mins in presence of [gamma-33P]-ATP by scintillation counting method relative to control.
The target of data set [12] is Protein kinase C beta type (Homo sapiens) (UniProt P05771). In words: Inhibition of recombinant human PKCbeta1 (2 to end residues) at 1 uM using histone H1 as substrate incubated for 40 mins in presence of [gamma-33P]-ATP by scintillation counting method relative to control.
Data set [13] has as its target Protein-tyrosine kinase 2-beta (Homo sapiens) (UniProt Q14289). Description: Inhibition of recombinant human full length PYK2 at 1 uM using poly(Glu, Tyr) 4:1 as substrate incubated for 40 mins in presence of [gamma-33P]-ATP by scintillation counting method relative to control.
In data set [14] the target is Mitogen-activated protein kinase kinase kinase 5 (Homo sapiens) (UniProt Q99683). Description: Inhibition of recombinant human ASK1 (649 to 946 residues) at 1 uM using myelin ba as substrate incubated for 40 mins in presence of [gamma-33P]-ATP by scintillation counting method relative to control. In outline: as §1
The target in data set [15] is Serine/threonine-protein kinase PLK3 (Homo sapiens) (UniProt Q9H4B4). Description: Inhibition of recombinant human PLK3 (19 to 301 residues) at 1 uM using casein as substrate incubated for 40 mins in presence of [gamma-33P]-ATP by scintillation counting method relative to control.
For data set [16], the system named is Mast/stem cell growth factor receptor Kit (Homo sapiens), P10721 [D816H]. Description: Inhibition of recombinant human cKIT D816H mutant (544 to end residues) at 1 uM using GGMEDIYFEFMGG as substrate incubated for 40 mins in presence of [gamma-33P]-ATP by scintillation counting method relative to control. An outline of the steps:
as §1

Data set [17] concerns the target Mitogen-activated protein kinase kinase kinase 10 (Homo sapiens) (UniProt Q02779). Description: Inhibition of recombinant human MLK2 (1 to 449 residues) at 1 uM using myelin basic protein as substrate incubated for 40 mins in presence of [gamma-33P]-ATP by scintillation counting method relative to control.
Data set [18] concerns the target Mitogen-activated protein kinase kinase kinase 3 (Homo sapiens) (UniProt Q99759). In words: Inhibition of recombinant human full length MEKK3 at 1 uM using myelin basic protein as substrate incubated for 40 mins in presence of [gamma-33P]-ATP by scintillation counting method relative to control.
Data set [19] deals with T47D. Description: Induction of apoptosis in human T47D cells assessed as increase in early apoptotic cells at 20 to 40 nM incubated for 48 hrs by annexin V FITC and propidium iodide staining based flow cytometry. It is filed as functional, cell-based. An outline of the steps:
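Annexin V-FITC/PI double staining with flow-cytometric readout. MDA-MB-231, T-47D, SiHa and HeLa cells were treated with graded concentrations for 48 h. MDA-MB-231 and T-47D were grown in DMEM and SiHa in 1640 medium, each with 10% FBS and 1% penicillin/streptomycin at 37°C under 5% CO2. Early- and late-stage apoptotic fractions were scored.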
In general terms: Flow cytometry measures light scatter and fluorescence of single cells or particles in a stream.

Data set [20] deals with Vascular endothelial growth factor receptor 2 (Homo sapiens, UniProt P35968). In words: Inhibition of recombinant human KDR (790 to end residues) at 1 uM using myelin basic protein as substrate incubated for 40 mins in presence of [gamma-33P]-ATP by scintillation counting method relative to control.
Data set [21] concerns MDA-MB-231. Description: Antiproliferative activity against human MDA-MB-231 cells at 40 nM assessed as reduction in cell viability incubated for 48 hrs by EdU staining based laser scanning confocal microscopy. Format: functional. An outline of the steps:
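Cells, 5×10^4, were seeded in 24-well plates and treated for 48 h. They were then labeled using an EdU Apollo 488 imaging kit with Hoechst 33342 nuclear stain and imaged by laser scanning confocal microscopy. Percent EdU-positive cells = EdU-positive/Hoechst-stained × 100%.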

Mitogen-activated protein kinase kinase kinase 10 (Homo sapiens), sequence (Q02779 whole entry, looked up, the tested form may be a part): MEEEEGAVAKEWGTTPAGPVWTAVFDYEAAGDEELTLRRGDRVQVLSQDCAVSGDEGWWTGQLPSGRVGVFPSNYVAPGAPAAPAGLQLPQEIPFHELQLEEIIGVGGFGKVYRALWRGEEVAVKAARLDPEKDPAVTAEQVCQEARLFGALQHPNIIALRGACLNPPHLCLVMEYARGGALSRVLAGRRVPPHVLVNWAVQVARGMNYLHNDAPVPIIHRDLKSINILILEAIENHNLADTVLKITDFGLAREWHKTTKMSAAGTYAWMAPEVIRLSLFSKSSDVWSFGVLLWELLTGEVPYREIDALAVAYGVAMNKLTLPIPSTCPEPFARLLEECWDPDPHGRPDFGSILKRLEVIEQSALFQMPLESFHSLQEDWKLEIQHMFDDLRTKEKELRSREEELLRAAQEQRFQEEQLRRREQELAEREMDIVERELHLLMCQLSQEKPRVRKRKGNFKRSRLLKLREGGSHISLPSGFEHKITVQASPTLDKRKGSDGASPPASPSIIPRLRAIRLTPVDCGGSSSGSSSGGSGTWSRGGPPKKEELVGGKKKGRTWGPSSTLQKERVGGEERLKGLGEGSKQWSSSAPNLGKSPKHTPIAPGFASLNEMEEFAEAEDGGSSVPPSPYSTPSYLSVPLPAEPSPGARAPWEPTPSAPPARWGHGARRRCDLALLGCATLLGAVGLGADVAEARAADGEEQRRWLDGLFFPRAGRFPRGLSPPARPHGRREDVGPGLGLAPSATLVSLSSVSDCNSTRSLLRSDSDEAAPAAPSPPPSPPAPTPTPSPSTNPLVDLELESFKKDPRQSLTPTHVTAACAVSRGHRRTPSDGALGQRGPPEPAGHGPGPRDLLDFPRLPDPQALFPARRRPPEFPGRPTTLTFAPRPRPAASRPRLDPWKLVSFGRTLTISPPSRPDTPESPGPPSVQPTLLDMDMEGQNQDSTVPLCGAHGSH
Mitogen-activated protein kinase kinase kinase 3 (Homo sapiens), sequence (Q99759 whole entry): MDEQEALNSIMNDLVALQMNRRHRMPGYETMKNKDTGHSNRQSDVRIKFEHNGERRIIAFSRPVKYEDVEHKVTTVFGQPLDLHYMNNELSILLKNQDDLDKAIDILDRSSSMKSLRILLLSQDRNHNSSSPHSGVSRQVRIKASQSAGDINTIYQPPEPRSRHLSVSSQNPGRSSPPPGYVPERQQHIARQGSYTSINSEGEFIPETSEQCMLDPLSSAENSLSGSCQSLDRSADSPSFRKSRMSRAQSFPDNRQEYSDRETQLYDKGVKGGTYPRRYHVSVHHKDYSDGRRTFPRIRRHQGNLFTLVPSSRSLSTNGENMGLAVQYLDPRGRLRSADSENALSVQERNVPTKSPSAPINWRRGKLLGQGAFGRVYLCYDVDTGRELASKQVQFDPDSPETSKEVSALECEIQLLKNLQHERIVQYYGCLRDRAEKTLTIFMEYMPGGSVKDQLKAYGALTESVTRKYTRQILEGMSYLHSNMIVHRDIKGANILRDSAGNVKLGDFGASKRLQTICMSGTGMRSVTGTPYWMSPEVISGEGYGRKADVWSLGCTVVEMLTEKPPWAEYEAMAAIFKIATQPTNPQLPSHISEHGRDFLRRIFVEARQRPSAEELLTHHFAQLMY
Ephrin type-A receptor 5 (Homo sapiens), sequence (P54756 whole entry, the tested form may be a part): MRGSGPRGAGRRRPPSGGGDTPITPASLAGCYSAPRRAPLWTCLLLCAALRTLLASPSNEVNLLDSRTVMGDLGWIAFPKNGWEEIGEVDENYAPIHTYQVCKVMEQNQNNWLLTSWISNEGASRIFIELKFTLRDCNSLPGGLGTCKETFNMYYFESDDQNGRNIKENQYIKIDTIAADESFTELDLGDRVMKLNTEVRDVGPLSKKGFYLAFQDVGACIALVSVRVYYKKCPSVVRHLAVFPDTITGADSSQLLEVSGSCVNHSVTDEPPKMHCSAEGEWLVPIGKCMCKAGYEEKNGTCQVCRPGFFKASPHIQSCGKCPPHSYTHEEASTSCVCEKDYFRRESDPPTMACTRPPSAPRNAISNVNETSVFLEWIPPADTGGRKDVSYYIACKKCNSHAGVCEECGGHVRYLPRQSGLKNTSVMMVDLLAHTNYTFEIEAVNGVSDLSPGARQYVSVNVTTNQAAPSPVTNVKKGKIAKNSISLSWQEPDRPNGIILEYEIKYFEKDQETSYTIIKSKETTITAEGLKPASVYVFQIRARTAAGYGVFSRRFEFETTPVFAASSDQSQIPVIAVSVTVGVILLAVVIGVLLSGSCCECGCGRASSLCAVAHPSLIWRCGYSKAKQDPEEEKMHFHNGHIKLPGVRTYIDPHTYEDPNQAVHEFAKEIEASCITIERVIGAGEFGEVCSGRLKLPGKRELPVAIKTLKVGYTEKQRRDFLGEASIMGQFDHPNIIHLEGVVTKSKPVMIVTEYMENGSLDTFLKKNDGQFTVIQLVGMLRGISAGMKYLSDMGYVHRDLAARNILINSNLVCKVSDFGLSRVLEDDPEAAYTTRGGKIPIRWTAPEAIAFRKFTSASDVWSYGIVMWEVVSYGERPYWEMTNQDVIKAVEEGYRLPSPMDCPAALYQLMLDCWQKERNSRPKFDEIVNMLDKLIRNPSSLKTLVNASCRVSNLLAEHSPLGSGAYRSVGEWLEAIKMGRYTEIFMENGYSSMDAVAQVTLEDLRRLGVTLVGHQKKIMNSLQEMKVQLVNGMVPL
Serine/threonine-protein kinase NIM1 (Homo sapiens), sequence (Q8IY84 whole entry): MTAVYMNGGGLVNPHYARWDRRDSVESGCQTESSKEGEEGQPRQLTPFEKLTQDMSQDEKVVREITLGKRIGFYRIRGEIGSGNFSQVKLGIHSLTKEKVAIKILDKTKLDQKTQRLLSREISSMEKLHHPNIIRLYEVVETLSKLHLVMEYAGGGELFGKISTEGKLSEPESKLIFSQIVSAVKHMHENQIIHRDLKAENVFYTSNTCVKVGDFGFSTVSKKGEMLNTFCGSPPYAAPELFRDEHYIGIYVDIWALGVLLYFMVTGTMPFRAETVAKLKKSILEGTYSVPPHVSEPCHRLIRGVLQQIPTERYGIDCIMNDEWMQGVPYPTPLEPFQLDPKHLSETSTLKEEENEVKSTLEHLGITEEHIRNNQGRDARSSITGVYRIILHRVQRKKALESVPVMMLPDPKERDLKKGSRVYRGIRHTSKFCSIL
Tyrosine-protein kinase BTK (Homo sapiens), Q06187 [R28H], sequence (Q06187 whole entry R28H): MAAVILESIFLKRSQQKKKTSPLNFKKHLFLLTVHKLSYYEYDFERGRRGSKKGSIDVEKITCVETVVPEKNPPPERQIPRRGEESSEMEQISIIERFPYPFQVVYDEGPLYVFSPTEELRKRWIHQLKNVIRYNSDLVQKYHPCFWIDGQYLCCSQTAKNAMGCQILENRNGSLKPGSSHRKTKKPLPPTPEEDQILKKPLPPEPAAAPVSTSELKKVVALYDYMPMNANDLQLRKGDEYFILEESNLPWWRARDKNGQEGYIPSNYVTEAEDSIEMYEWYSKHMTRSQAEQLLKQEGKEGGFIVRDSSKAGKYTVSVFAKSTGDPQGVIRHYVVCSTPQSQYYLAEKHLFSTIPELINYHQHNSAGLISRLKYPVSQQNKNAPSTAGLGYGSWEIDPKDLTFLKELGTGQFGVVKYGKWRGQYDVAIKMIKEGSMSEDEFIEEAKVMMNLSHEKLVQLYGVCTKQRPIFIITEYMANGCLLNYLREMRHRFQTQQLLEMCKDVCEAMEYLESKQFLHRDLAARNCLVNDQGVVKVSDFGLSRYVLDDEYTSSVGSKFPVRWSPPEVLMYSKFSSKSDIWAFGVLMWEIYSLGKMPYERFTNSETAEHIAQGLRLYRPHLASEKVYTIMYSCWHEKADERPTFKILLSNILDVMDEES
Wee1-like protein kinase (Homo sapiens), sequence (P30291 whole entry, looked up): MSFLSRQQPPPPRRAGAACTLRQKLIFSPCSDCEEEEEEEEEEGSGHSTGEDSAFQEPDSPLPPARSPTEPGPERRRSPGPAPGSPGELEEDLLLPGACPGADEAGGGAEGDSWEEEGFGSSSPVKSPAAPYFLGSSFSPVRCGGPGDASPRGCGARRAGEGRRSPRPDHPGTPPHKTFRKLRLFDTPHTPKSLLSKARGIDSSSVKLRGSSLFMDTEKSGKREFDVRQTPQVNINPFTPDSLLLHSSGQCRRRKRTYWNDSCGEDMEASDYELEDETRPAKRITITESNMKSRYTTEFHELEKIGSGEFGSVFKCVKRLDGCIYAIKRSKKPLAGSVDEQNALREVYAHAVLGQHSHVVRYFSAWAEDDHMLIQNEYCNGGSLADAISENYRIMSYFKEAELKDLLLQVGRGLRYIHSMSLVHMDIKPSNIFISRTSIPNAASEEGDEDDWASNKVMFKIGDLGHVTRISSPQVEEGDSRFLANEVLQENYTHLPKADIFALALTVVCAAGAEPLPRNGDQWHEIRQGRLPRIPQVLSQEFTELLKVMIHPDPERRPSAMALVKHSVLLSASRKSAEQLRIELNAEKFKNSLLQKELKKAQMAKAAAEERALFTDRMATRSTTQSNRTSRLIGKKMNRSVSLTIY
Serine/threonine-protein kinase PLK3 (Homo sapiens), sequence (Q9H4B4 whole entry, looked up, the tested form may be a part): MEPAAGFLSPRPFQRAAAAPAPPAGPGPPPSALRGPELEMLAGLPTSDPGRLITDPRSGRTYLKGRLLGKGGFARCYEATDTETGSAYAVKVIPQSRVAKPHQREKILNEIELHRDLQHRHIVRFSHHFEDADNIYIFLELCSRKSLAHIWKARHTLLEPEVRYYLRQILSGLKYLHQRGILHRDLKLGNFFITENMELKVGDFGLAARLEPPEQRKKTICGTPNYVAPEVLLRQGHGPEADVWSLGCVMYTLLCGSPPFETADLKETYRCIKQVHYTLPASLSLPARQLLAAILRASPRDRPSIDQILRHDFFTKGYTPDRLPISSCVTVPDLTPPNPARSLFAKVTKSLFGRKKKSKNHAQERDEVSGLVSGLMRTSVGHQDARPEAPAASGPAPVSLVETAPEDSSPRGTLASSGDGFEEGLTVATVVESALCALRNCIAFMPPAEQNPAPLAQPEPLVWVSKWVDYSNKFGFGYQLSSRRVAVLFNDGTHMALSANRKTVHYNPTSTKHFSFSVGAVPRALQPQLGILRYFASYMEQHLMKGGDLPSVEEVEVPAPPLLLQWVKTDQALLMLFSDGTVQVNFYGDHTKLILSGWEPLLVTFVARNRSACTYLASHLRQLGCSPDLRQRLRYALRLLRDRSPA

On to `Cc1ccc(NC(=O)C2(C(=O)Nc3ccc(Nc4ncc(F)c(-c5cc(F)c6nc(C)n(C(C)C)c6c5)n4)cc3)CC2)cc1`, for which the inhibition in data set [1] is 53%; in data set [2], 0%; in data set [3], 21%; in [4], 32%; in data set [5], 66%; in data set [8], 5%. Besides, the inhibition in data set [9] was found to be 64%; in [10], 33%; in data set [11], 42%; in data set [12] it was 36%; in data set [13], 73%; in [14], 0%. The inhibition came to 36% in data set [15]; 76% in data set [16]; 2% in data set [17]; 78% in data set [18]; 95% in [20]. Besides, the “VRT(t)” value in data set [6] was 7 h. Besides, the IC50 in data set [7] stood at 230 nM. Also, the result in data set [19] was Active.
Consider `COc1cc2nccc(Oc3ccc(NC(=O)C4(C(=O)Nc5ccc(F)cc5)CC4)cc3)c2cc1OC` [CABOZANTINIB], for which the inhibition entry in [21] is “Active”.

In general, inhibition refers to the share of the control response that was lost under treatment. As usually defined, the IC50 is the concentration needed to halve the response being measured.
